Measured values: ChEMBL document CHEMBL3397040, “Synthesis and antitumor activity of novel per-butyrylated glycosides of podophyllotoxin and its derivatives” (Bioorg Med Chem, 2015)
pIC50: −log10 of the molar value.

Experiments:
Type in all cases: functional, cell-based
[1] = tested on: A549; assay: Anticancer activity against human A549 cells after 48 hrs by MTT assay; details: A549, 48 h
Method in brief: (§1)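 Cells grown in RPMI-1640 or DMEM with 10% FBS at 37 °C, 5% CO2. Seeded at 1 × 10^5 cells/mL in 100 µL per well. Adherent lines were allowed to attach for 12 h before drug; suspension cells were seeded just before drug. Triplicate exposure to a range of compound concentrations for 48 h. MTT (100 µg/well) was added for 4 h at 37 °C, cells lysed with SDS, and OD read at 595 nm.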

[2] = Anticancer activity against human HL60 cells after 48 hrs by MTT assay; details: HL-60, 48 h; method in brief: as §1
[3] = tested on: SW480; assay: Anticancer activity against human SW480 cells after 48 hrs by MTT assay; details: SW480, 48 h; method in brief: as §1
[4] = tested on: MCF7; assay: Anticancer activity against human MCF7 cells after 48 hrs by MTT assay; details: MCF7, 48 h; method in brief: as §1
[5] = Anticancer activity against human SMMC7721 cells after 48 hrs by MTT assay; details: SMMC-7721, 48 h; method in brief: as §1

Compound | pIC50 [1] | pIC50 [3] | pIC50 [4] | pIC50 [2] | pIC50 [5]
CCCC(=O)OC[C@H]1O[C@H](O[C@@H]2c3cc4c(cc3[C@@H](c3cc(OC)c(O)c(OC)c3)[C@H]3C(=O)OC[C@@H]32)OCO4)[C@@H](OC(=O)CCC)[C@@H](OC(=O)CCC)[C@@H]1OC(=O)CCC | 5.51 | 5.31 | 5.12 | 5.57 | 5.42
CCCC(=O)OC[C@H]1O[C@@H](O[C@H]2[C@H](OC(=O)CCC)[C@@H](OC(=O)CCC)[C@@H](O[C@@H]3c4cc5c(cc4[C@@H](c4cc(OC)c(OC)c(OC)c4)[C@H]4C(=O)OC[C@@H]43)OCO5)O[C@@H]2COC(=O)CCC)[C@H](OC(=O)CCC)[C@@H](OC(=O)CCC)[C@H]1OC(=O)CCC | < 4.40 | < 4.40 | < 4.40 | < 4.40 | < 4.40
COc1cc([C@@H]2c3cc4c(cc3[C@@H](O[C@@H]3O[C@@H]5CO[C@@H](C)O[C@H]5[C@H](O)[C@H]3O)[C@H]3COC(=O)[C@H]23)OCO4)cc(OC)c1O [ETOPOSIDE] | 4.92 | 4.77 | 4.48 | 6.51 | 5.09
CCCC(=O)OC[C@H]1O[C@H](O[C@H]2[C@H](OC(=O)CCC)[C@@H](OC(=O)CCC)[C@@H](O[C@@H]3c4cc5c(cc4[C@@H](c4cc(OC)c(O)c(OC)c4)[C@H]4C(=O)OC[C@@H]43)OCO5)O[C@@H]2COC(=O)CCC)[C@H](OC(=O)CCC)[C@@H](OC(=O)CCC)[C@@H]1OC(=O)CCC | < 4.40 | < 4.40 | < 4.40 | < 4.40 | < 4.40
CCCC(=O)OC[C@H]1O[C@@H](O[C@@H]2c3cc4c(cc3[C@@H](c3cc(OC)c(OC)c(OC)c3)[C@H]3C(=O)OC[C@@H]32)OCO4)[C@H](OC(=O)CCC)[C@@H](OC(=O)CCC)[C@@H]1OC(=O)CCC | 5.95 | 5.90 | 5.77 | 6.21 | 6.08
CCCC(=O)OC[C@H]1O[C@H](O[C@@H]2c3cc4c(cc3[C@@H](c3cc(OC)c(O)c(OC)c3)[C@H]3C(=O)OC[C@@H]32)OCO4)[C@H](OC(=O)CCC)[C@@H](OC(=O)CCC)[C@H]1OC(=O)CCC | 5.24 | 4.97 | 5.25 | 5.31 | 5.42
CCCC(=O)OC[C@H]1O[C@@H](O[C@@H]2c3cc4c(cc3[C@@H](c3cc(OC)c(OC)c(OC)c3)[C@H]3C(=O)OC[C@@H]32)OCO4)[C@H](OC(=O)CCC)[C@@H](OC(=O)CCC)[C@H]1OC(=O)CCC | 4.75 | 4.58 | 4.66 | 5.50 | 4.74
CCCC(=O)OC[C@H]1O[C@@H](O[C@H]2[C@H](OC(=O)CCC)[C@@H](OC(=O)CCC)[C@@H](O[C@@H]3c4cc5c(cc4[C@@H](c4cc(OC)c(O)c(OC)c4)[C@H]4C(=O)OC[C@@H]43)OCO5)O[C@@H]2COC(=O)CCC)[C@H](OC(=O)CCC)[C@@H](OC(=O)CCC)[C@H]1OC(=O)CCC | 4.73 | < 4.40 | < 4.40 | 5.02 | 4.69
CCCC(=O)OC[C@H]1O[C@H](O[C@@H]2c3cc4c(cc3[C@@H](c3cc(OC)c(O)c(OC)c3)[C@H]3C(=O)OC[C@@H]32)OCO4)[C@H](OC(=O)CCC)[C@@H](OC(=O)CCC)[C@@H]1OC(=O)CCC | 4.79 | 4.41 | 4.41 | 4.77 | 4.77
CCCC(=O)OC[C@H]1O[C@H](O[C@H]2[C@H](OC(=O)CCC)[C@@H](OC(=O)CCC)[C@@H](O[C@@H]3c4cc5c(cc4[C@@H](c4cc(OC)c(OC)c(OC)c4)[C@H]4C(=O)OC[C@@H]43)OCO5)O[C@@H]2COC(=O)CCC)[C@H](OC(=O)CCC)[C@@H](OC(=O)CCC)[C@@H]1OC(=O)CCC | < 4.40 | < 4.40 | < 4.40 | < 4.40 | < 4.40

Now from value to molecule, other results behind:

pIC50 [1] | pIC50 [3] | pIC50 [4] | Compound | pIC50 [2] | pIC50 [5]
5.45 | 5.30 | 5.33 | CCCC(=O)O[C@@H]1[C@@H](OC(=O)CCC)[C@H](C)O[C@@H](O[C@@H]2c3cc4c(cc3[C@@H](c3cc(OC)c(O)c(OC)c3)[C@H]3C(=O)OC[C@@H]32)OCO4)[C@@H]1OC(=O)CCC | 5.60 | 5.57
4.64 | < 4.40 | 4.53 | CCCC(=O)O[C@@H]1[C@@H](O[C@@H]2c3cc4c(cc3[C@@H](c3cc(OC)c(O)c(OC)c3)[C@H]3C(=O)OC[C@@H]32)OCO4)OC[C@@H](OC(=O)CCC)[C@@H]1OC(=O)CCC | 4.58 | 4.77
5.12 | 4.77 | 4.87 | CCCC(=O)O[C@@H]1[C@@H](OC(=O)CCC)[C@H](C)O[C@@H](O[C@@H]2c3cc4c(cc3[C@@H](c3cc(OC)c(OC)c(OC)c3)[C@H]3C(=O)OC[C@@H]32)OCO4)[C@@H]1OC(=O)CCC | 5.27 | 4.82
6.21 | 5.95 | 5.85 | CCCC(=O)O[C@@H]1[C@@H](O[C@@H]2c3cc4c(cc3[C@@H](c3cc(OC)c(OC)c(OC)c3)[C@H]3C(=O)OC[C@@H]32)OCO4)OC[C@@H](OC(=O)CCC)[C@@H]1OC(=O)CCC | 6.22 | 6.11
< 4.40 | < 4.40 | < 4.40 | CCCC(=O)OC[C@H]1O[C@H](O[C@@H]2c3cc4c(cc3[C@@H](c3cc(OC)c(OC)c(OC)c3)[C@H]3C(=O)OC[C@@H]32)OCO4)[C@@H](OC(=O)CCC)[C@@H](OC(=O)CCC)[C@@H]1OC(=O)CCC | < 4.40 | < 4.40
< 4.40 | < 4.40 | < 4.40 | CCCC(=O)OC[C@H]1O[C@H](O[C@@H]2c3cc4c(cc3[C@@H](c3cc(OC)c(OC)c(OC)c3)[C@H]3C(=O)OC[C@@H]32)OCO4)[C@H](OC(=O)CCC)[C@@H](OC(=O)CCC)[C@@H]1OC(=O)CCC | < 4.40 | < 4.40
6.21 | 5.78 | 5.90 | CCCC(=O)OC[C@H]1O[C@H](O[C@@H]2c3cc4c(cc3[C@@H](c3cc(OC)c(OC)c(OC)c3)[C@H]3C(=O)OC[C@@H]32)OCO4)[C@H](OC(=O)CCC)[C@@H](OC(=O)CCC)[C@H]1OC(=O)CCC | 6.85 | 6.21
